Sampled rows, rich in hits. Any-hit rate of the full collection: about 12%.
Arbovirus anti – antivirals against arbovirus infection, primary screen, cell-based, full library, 10K replicate subset; arbovirus infection cell-based antiviral screen; inhibition, % at 10 µM; 0.37% of 200,000 active; AID 1251, 2008; in the data active = inhibition above about 30%
CHOP inh – inhibitors of CHOP promoter induction, primary screen, cell-based, unfolded protein response, luciferase reporter. CHO-K1 CHOP-promoter luciferase, tunicamycin-induced, 15-18 h. inhibition, % at 10 µM. 3.8% of 220,000 active. AID 2732, 2010;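 active = compounds that reduced the stress-induced luciferase reporter signal by more than about 70% of percent inhibition, limit read from the data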;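 also: 0% = tunicamycin plus vehicle and 100% = wells without tunicamycin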
PKD1 inh – inhibitors of human PKD1 kinase, biochemical, fluorescence polarization | Serine/threonine-protein kinase D1 (Homo sapiens), Q15139 | PKD1 kinase fluorescence polarization assay | inhibition, % (no concentration beside the values) | 0.056% of 200,000 active
L major viab – Leishmania major promastigote growth inhibition, primary screen | Leishmania major promastigotes, resazurin fluorescence viability | inhibition, % at 10 µM | 9% of 200,000 active;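 also: promastigotes grown with compound for 44 hours at 28 °C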
Wee1 degr inh – Wee1 degradation inhibitors, primary screen, cell-based, HeLa, Wee1K328M-luciferase, luminescence; Wee1-like protein kinase (Homo sapiens), P30291; HeLa Luc-Wee1K328M stability; 100% = proteasome inhibitor MG132 effect; reporter increase, % at 5 µM; 1.2% of 220,000 active; AID 1321, 2008;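 active = activation above the mean of all tested compounds plus 3 SD, set per screening run, cut at about 8.8% in these data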;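 also: cells exposed to compound for 20 h before luminescence read; 0% = DMSO alone and 100% = MG132 at 30 µM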
Target sequence (P30291 whole entry K328M): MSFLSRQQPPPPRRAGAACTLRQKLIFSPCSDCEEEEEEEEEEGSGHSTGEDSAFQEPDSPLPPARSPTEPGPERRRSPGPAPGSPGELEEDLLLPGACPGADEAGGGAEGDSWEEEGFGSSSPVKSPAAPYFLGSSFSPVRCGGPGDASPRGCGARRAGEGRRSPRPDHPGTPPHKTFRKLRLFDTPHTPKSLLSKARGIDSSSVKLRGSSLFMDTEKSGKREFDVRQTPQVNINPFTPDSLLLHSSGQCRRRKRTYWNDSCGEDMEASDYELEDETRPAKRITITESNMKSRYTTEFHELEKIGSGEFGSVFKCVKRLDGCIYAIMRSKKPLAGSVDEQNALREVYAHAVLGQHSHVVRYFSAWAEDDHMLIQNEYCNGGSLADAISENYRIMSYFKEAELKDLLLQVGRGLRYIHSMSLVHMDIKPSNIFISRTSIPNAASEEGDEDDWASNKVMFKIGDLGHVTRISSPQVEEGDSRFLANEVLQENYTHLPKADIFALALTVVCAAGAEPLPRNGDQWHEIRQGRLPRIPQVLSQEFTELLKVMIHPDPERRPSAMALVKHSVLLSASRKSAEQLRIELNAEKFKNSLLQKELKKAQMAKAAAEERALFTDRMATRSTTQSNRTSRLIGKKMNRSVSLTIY
Rad51 HR inh – human RAD51 strand exchange inhibitors, primary screen, biochemical, fluorescence; DNA repair protein RAD51 homolog 1 (Homo sapiens), Q06609; hRad51 DNA strand exchange, fluorescence dequenching; inhibition, % at 10 µM; 0.085% of 200,000 active;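 active = inhibition above 40% at the single screening dose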;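 also: 0% = DMSO control wells and 100% = blanks with heterologous ssDNA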
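System: hRad51 filaments on single-stranded DNA; reagent: Fluorescein- and BHQ1-tagged 47-mer duplex; compound dosing: one concentration, 10 µM final; timing: filaments 15 min 37 °C, then compound 30 min; measured by: fluorescein emission 520 nm, excitation 485 nm; benchmarks: per-plate controls and blanks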
* hit, by the source's call; · = no result given. Rule as the data show it, unless noted: active = inhibition above about 50%; inactive = the rest.

SMILES | Arbovirus anti | CHOP inh | PKD1 inh | L major viab | Wee1 degr inh | Rad51 HR inh
Cc1nn(CC(=O)OCC(=O)Nc2ccccc2[N+](=O)[O-])c(C)c1[N+](=O)[O-] | -2 | 33 | -6 | 65* | 0 | 1
Cc1ccc2c(c1)NC(c1cccs1)C1=C(CC(C)(C)CC1=O)N2 (stereo unspecified) | -2 | 21 | -1 | 19 | 3 | 11
O=C(O)c1ccc(NS(=O)(=O)c2cc(C(=O)O)ccc2Br)cc1 | -13 | 31 | 8 | 99* | 1 | 13
Cn1c(=O)c(=O)n(C)c2cc(S(=O)(=O)NCc3ccc(Cl)cc3)ccc21 | 5 | 5 | -1 | 100* | -1 | -3
O=Cc1c(Cl)nc2ccccn2c1=O | · | -91 | · | · | -2 | 10
Cc1cc(C(=O)CCl)c(C)n1CCc1ccc(F)cc1 | -41 | -407 | 6 | 100* | -2 | -1
CC(C)(C)c1ccc(NC(=O)COc2ccc(-n3ccnc3)cc2)cc1 | -5 | 74* | 5 | 67* | 2 | -2
Cc1nn(-c2ccccc2)c(Cl)c1C(=O)Nc1nnc(C2CCCC2)s1 | -4 | 80* | -4 | 8 | 4 | 3
O=C(c1cnn(-c2ccccc2)c1-n1cccc1)N1CCN(C2CCCCC2)CC1 | -9 | 11 | 5 | 75* | -1 | -1
COC(=O)c1c(NC(=O)CC2SC(N)=NC2=O)sc(C)c1C (stereo unspecified) | 3 | 0 | 6 | 2 | -1 | 5
COc1cc(/C=N/NC(=O)c2ccc(N(C)S(=O)(=O)c3ccccc3)cc2)cc(OC)c1OC | 1 | 18 | -1 | 100* | -4 | 13
CCOC(=O)Cn1nnnc1C(CC)N(Cc1ccccc1)Cc1cc2cc(C)ccc2[nH]c1=O (stereo unspecified) | 7 | 33 | -2 | 97* | 1 | ·
CC(C)CNC(=S)NC1CC2CCC(C1)N2Cc1ccccc1 (stereo unspecified) | 1 | -17 | 5 | 88* | 0 | ·
COc1cc(/C=N/NC(N)=O)cc(Br)c1OCc1ccc(C)cc1 | -8 | 82* | -7 | -1 | 1 | 1
CCOC(=O)c1ccc(N2CCOCC2)c(NC(=O)c2c(-c3ccccc3)noc2C)c1 | · | -29 | · | · | 10* | -12
c1ccc(COc2ccc(CN3CCN(c4ccccn4)CC3)cc2)cc1 | -19 | -20 | -6 | 95* | 2 | 10
O=C(Nc1ccccc1)C1=C[C@@H](C2CCCCC2)C[C@@H](OCc2ccc(CO)cc2)O1 | -16 | -28 | 8 | 97* | 1 | 6
Oc1ccc(CN2CCN(c3ccccc3)CC2)c2cccnc12 | 9 | 35 | -8 | 100* | 1 | 11
COc1cc(/C=C(\C#N)C(=O)NC2CCCCC2)ccc1OCc1ccc(C(=O)O)cc1 | 0 | 0 | -2 | 12 | 0 | 4
O=C(/C=C/c1cccs1)Nc1ccc(Br)cn1 | -1 | -67 | 4 | -3 | 4 | 1
CN1OC2C(=O)N(c3ccccc3)C(=O)C2C1c1ccc(F)cc1 (stereo unspecified) | -3 | 44 | -5 | -5 | 17* | 3
CSc1ccc(/C=C/c2ccc3cccc(O)c3n2)cc1 | -10 | -32 | 1 | 89* | 1 | 13
O=C(N1CCOCC1)N1CCN(C(=O)N2CCOCC2)CC1 | · | · | 0 | -6 | 2 | ·
O=C(Nc1ccc(F)c(Cl)c1)N1CCCC1 | 6 | -5 | 9 | 99* | 1 | ·
O=c1ccc(Oc2nc(N3CCOCC3)nc(N3CCOCC3)n2)n[nH]1 | 5 | 18 | -2 | -3 | 3 | -1
SMILES | Arbovirus anti | CHOP inh | PKD1 inh | L major viab | Wee1 degr inh | Rad51 HR inh
N=c1n(CC(=O)c2ccc([N+](=O)[O-])cc2)c2ccccc2n1Cc1ccccc1 | -17 | 75* | -4 | 99* | 4 | 12
CCC(=O)NC(=S)Nc1ccc(NC(=O)c2cccc([N+](=O)[O-])c2C)cc1 | -1 | 18 | -12 | 58* | 0 | -9
Cc1ccc(S(=O)(=O)N/N=C2/CC(c3ccccc3)Oc3ccccc32)cc1[N+](=O)[O-] (stereo unspecified) | -4 | -15 | -1 | 30 | 2 | 4
OCCNC(=S)c1ccccc1 | · | 3 | · | · | -1 | -11
CN=CC1=C(O)c2ccccc2C1=O | 13 | 15 | -3 | -4 | -2 | -10
O=C(O)C[C@H](O)C[C@H](O)/C=C/c1c(C2CC2)nc2ccccc2c1-c1ccc(F)cc1 | · | · | · | · | · | 5
COc1ccc(-c2[nH]c(-c3ccc4c(c3)OCO4)nc2-c2ccccc2)cc1 | -25 | 58 | 0 | 65* | 1 | -1
Cc1ccc(N2C(N)=C(C#N)C(c3ccsc3)C3=C2CC(C)(C)CC3=O)cc1 (stereo unspecified) | 9 | 13 | -3 | 73* | 1 | -2
Cc1ccc(-c2cc3c(n2-c2ccc(C(=O)O)cc2)CCCC3=O)cc1 | 6 | 10 | -13 | -6 | 1 | 11
CSc1nc2ccccc2c(=O)n1C1CCOC(C)(C)C1 (stereo unspecified) | 0 | 20 | -2 | -4 | -1 | ·
CCN1CCCC1CNC(=O)c1cn(CC)c2ccc(S(=O)(=O)N3CCCCCC3)cc2c1=O (stereo unspecified) | 9 | 6 | -8 | 6 | -2 | ·
O=C(Cn1nc(-c2ccccc2)ccc1=O)Nc1ccc(N2CCN(C(=O)c3cccs3)CC2)cc1 | 11 | 15 | 3 | 2 | 0 | -9
Cc1nc(C(C)NC(=O)CCc2nnc(-c3ccsc3)o2)cs1 (stereo unspecified) | 3 | 4 | 0 | -7 | 2 | 8
COc1ccc(/C=C2\CCCC(C(=O)C(F)(F)F)=C2O)cc1 | 7 | -12 | -2 | 15 | 7 | 3
CC1CC(C)CN(C(=O)Cn2cc(C=O)c3ccccc32)C1 (stereo unspecified) | -2 | -16 | 1 | 5 | 1 | -13
COC(=O)c1cc2sc(Cl)cc2n1CC(=O)Nc1ccc(OC)c(OC)c1OC | -2 | 27 | -5 | 10 | 1 | 3
S=C(Nc1cccc(Cl)c1)Nc1ccccc1Oc1ccccc1 | -16 | 74* | -9 | 27 | 0 | -9
Cn1c(=O)c2c(nc(CN3CCc4ccccc4C3)n2Cc2ccc(F)cc2)n(C)c1=O | · | · | -10 | 32 | -1 | 3

Assay outcomes (PubChem BioAssay)
